# This is a sample that favours compounds with a hit; in the whole collection about 3.7% have one here.
# KCNQ1 inh: blocks the human KCNQ1 potassium channel. P51787. CHO-K1 KCNQ1, FluxOR thallium flux fluorescence; active compounds read high. B-score at 10 µM. 1.3% of 310,000 active;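 active means compounds whose thallium flux B-score, printed positive for inhibition, exceeds three library SD while starting fluorescence stays within three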;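 further: channel opened by potassium depolarization with thallium stimulus after 20 min compound exposure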
# hERG rescue: hERG (human) protection from proarrhythmic block; CHO-hERG, FluxOR thallium flux, dofetilide IC70 present; activation (rescue from dofetilide block), less the hit threshold, % at 10 µM; 0.51% of 310,000 active;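 active means activation above the mean of controls blocked by dofetilide plus 5 SD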;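 further: thallium influx through hERG after potassium depolarization seen as dye fluorescence rise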
# Kir21 inh: inhibitors of mouse Kir2.1 inward-rectifier potassium channel. HEK293-Kir2.1, FluxOR thallium flux fluorescence; active compounds read low. AID 1672. B-score at 10 µM. P35561. 0.85% of 310,000 active;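 active means fluorescence ratio B-score at or below minus 3 SD of library scores, with starting-brightness B-score within 2 SD, cut at about -4.2 in these data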;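 further: channel flux triggered by added potassium and thallium sulfate stimulus; B-score of peak minus minimum fluorescence over baseline after thallium stimulus; more negative B-score means stronger Kir2.1 block with less thallium influx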
# KCNK9 inh: human KCNK9 channel inhibition. Q9NPC2. HEK293 KCNK9, FluxOR thallium flux fluorescence; active compounds read low. B-score at 10 µM. 1.2% of 310,000 active. AID 488922;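 active means ratio B-score over 3 SD below the library mean, with starting fluorescence within 5 SD of its mean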;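 further: negative B-score means less thallium flux so channel inhibition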
# KCNK3 block: human KCNK3 channel inhibition, primary screen. AID 602410. 0.84% of 340,000 active. B-score at 10 µM. CHO-KCNK3 thallium flux, FluxOR fluorescence; active compounds read low. O14649;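 active means B-score under library mean minus 4 SD, starting fluorescence ratio at most library mean plus 5 SD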;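 further: more negative B-score means stronger inhibition of thallium flux through KCNK3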
# Target sequence (O14649 whole entry, looked up): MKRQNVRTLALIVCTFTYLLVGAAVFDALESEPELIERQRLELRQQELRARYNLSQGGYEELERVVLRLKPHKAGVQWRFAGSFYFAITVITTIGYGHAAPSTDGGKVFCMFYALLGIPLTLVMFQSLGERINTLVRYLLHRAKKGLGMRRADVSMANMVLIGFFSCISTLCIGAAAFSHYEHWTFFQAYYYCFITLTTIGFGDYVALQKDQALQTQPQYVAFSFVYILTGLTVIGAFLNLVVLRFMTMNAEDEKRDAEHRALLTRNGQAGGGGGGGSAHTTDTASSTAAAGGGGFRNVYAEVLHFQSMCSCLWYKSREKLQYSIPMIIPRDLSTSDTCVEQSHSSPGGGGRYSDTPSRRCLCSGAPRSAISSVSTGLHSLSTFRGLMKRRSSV
# KCNQ1 pot: human KCNQ1 channel potentiation or activation | P51787 | CHO-K1 KCNQ1, thallium flux FluxOR fluorescence; active compounds read high | B-score at 10 µM | 0.35% of 310,000 active | AID 2648;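 active means fluorescence ratio B-score, a plate-corrected score, at least three library SD, with initial intensity B-score within 5 SD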
#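 Medium – assay buffer, equal DMSO in all wells · Material – CHO-K1 cell line with stable KCNQ1 potassium channel expression · Signal – kinetic FluxOR thallium fluorescence, 10-s 1-Hz baseline, 110-s post-stimulus read · Compound – single concentration per compound, DMSO matched to controls · Schedule – 37 °C overnight plating, 90-min dark dye load, 20-min compound pretreatment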
# Active calls of the source: *; i = inactive; . = not tested or not shown; ! = a repeat was not active.
SMILES,KCNQ1 inh,hERG rescue,Kir21 inh,KCNK9 inh,KCNK3 block,KCNQ1 pot
CCS(=O)(=O)c1ccc(O)c(NC(=O)c2ccc(S(=O)(=O)N3CCCCCC3)cc2)c1,.,.,.,.,i,.
CCOC(=O)C1=C(C)NC(SCC(=O)O)=C(C#N)C1c1ccco1 (stereo unspecified),i,-7,1.3,i,i,i
C=C[C@]1(C)C=C2CCC3[C@](C)(CCC[C@@]3(C)C(=O)O)C2CC1 (stereo partly specified),i,0,1.4,i,i,9*
O=C(NCC(c1cccs1)N1CCOCC1)c1ccccc1NS(=O)(=O)c1ccc(Cl)c([N+](=O)[O-])c1 (stereo unspecified),13*,-13,0.5,i,i,i
O=C(COC(=O)c1ccc([N+](=O)[O-])o1)Nc1ncc(Cl)cc1Cl,.,.,.,.,i,.
CCN(CC)CCN1C(=O)c2ccccc2NC1c1ccccc1F (stereo unspecified),i,5.1*,0.88,i,i,i
CC(C)(C)c1ccc(C(=O)NC(=S)N2CCCCCC2)cc1,i,8.4*,1.7,i,i,22*
CCn1c2ccccc2c2cc(CNCc3ccc(OC)cc3OC)ccc21,i,-37,-9.8*,i,i,i
Cc1ccc(C)c(NC(=S)NNC(=O)c2cc3c(s2)CCC(C)C3)c1 (stereo unspecified),i,9.3*,-1.6,i,i,i
C=CCNC(=O)N1CCc2[nH]c3ccc(F)cc3c2C1,i,-4,1.9,i,i,i
COc1cc(CN(C)Cc2cccc3ccccc23)cc([N+](=O)[O-])c1O,i,-2,1.8,i,i,i
COc1ccc(C2/C=C\CN(C(=O)C3CCCC3)CC(=O)N2Cc2ccc(F)cc2)cc1 (stereo unspecified),i,-11,0.02,i,i,i
Oc1ccc(N2CCN(c3ncnc4sc(-c5ccccc5)cc34)CC2)cc1,i,-6,0.41,i,i,i
C#CCn1cc(Cl)cc(C(=O)Nc2ccccc2)c1=O,i,-5,-1.3,i,i,i
c1ccc(COc2ccccc2CNC23CC4CC(CC(C4)C2)C3)cc1,i,-19,-9.8*,i,i,i
COc1ccc(OC)c(CNC(=O)CCn2nc(C)c3c(C)n(-c4ccccc4)nc3c2=O)c1,i,-8,-0.82,i,i,i
N#Cc1c(C(F)(F)F)cc(-c2ccc(Cl)cc2)[nH]c1=O,i,-3,0.63,i,i,i
O=C(NC(=S)Nc1ccccc1)c1ccc(-c2ccccc2)cc1,i,-6,-0.52,i,i,i
CCOc1ccccc1OCC(=O)Nc1ccc(N2CCOCC2)cc1N1CCOCC1,.,.,.,.,i,.
Cn1c(SCc2cccc(C#N)c2)nc2ccccc2c1=O,i,-2,-0.88,-7*,i,i
Nn1c(Cc2cccc3ccccc23)nnc1SCc1ccccc1,i,-5,-4.6*,i,i,i
CSCCC(NS(=O)(=O)c1ccc(C)cc1)C(=O)NC1CCCCCC1 (stereo unspecified),i,-12,-1.9,i,i,i
COc1ccc2[nH]c(=O)c(CN(Cc3nnnn3Cc3ccco3)C3CCCCC3)cc2c1,i,-31,-4.5*,i,i,i
COCCN(C(=O)COC(=O)CSc1ccccc1)c1c(N)n(Cc2ccccc2)c(=O)[nH]c1=O,i,-13,-1.8,i,i,i
COc1cccc(NC(=O)CCC2CCN(C(=O)c3cccc(NC(C)=O)c3)CC2)c1,i,-13,-0.75,i,i,i
SMILES,KCNQ1 inh,hERG rescue,Kir21 inh,KCNK9 inh,KCNK3 block,KCNQ1 pot
COc1ccc(C(=O)CC(=O)C(=O)Nc2ccccc2C(F)(F)F)cc1,i,7.8*,0.4,i,i,12*
N#CC1=C(SCc2ccccc2)NC(=O)CC1c1ccco1 (stereo unspecified),i,-11,-9.1*,i,i,i
FC(F)(F)c1cccc(NC(=S)Nc2ccc(Cl)c(Cl)c2)c1,7*,-26,-0.11,i,i,i
COC(=O)c1ccc(NC(=S)N2CCN(Cc3ccccc3OC)CC2)cc1,i,-10,-0.01,i,i,i
CC(=C/c1ccccc1)/C=N/N1CCN(Cc2ccc(C)cc2)CC1,i,-14,1.1,i,i,i
CCN1CCN(c2cc(C(C)C)nc3c(-c4ccccc4)c(C)nn23)CC1,i,-11,-8.1*,i,i,i
O=C(COC(=O)c1ccncc1)Nc1cccc2ccccc12,.,.,.,.,-8.8*,.
CCOc1ccc(N2C(=O)CC(N(Cc3ccco3)C(C)=O)C2=O)cc1 (stereo unspecified),i,-2,-0.07,i,i,i
CC1CC(C)CN(C(=O)c2ccc(C#N)cc2)C1 (stereo unspecified),i,-6,-2,i,i,i
COC(=O)C1=NN(C(=O)c2ccc(Cl)cc2)C(O)(c2ccccc2)C1 (stereo unspecified),i,38*,-0.5,i,i,39*
O=C(CSc1nnc(-c2ccc(Cl)cc2)n1Cc1ccco1)Nc1ccc2c(c1)OCCO2,i,-16,1.6,i,i,i
CC(=O)COc1ccc2c(C)c(C)c(=O)oc2c1,i,-2,-0.4,i,i,i
CCC(=O)Nc1cccc(C2=NOC3(C2)C[C@H](C(N)=O)N(C(=O)CC#N)C3)c1 (stereo partly specified),i,6.2*,-0.02,i,i,i
CCOC(=O)c1c(NC(=O)CSc2nc3cccnc3n2C)sc(C(C)=O)c1C,i,-5,-0.5,i,-10*,i
CCc1nn(CC(=O)NCCC(C)C)c(=O)c2cc3c(OC)cccc3n12,i,-12,-3.5,i,i,i
Fc1ccc(CSc2nnc(Cc3sc(-c4ccccc4)nc3-c3ccccc3)o2)cc1,i,-14,-0.36,i,i,i
CCOc1cc(CNCc2ccccc2)ccc1OCC(=O)NC1CCCCC1,i,-3,-4.4*,i,i,i
CC1Cc2ccccc2N1S(=O)(=O)c1cccc(C(=O)N2CCCCC2)c1 (stereo unspecified),.,.,.,.,i,.
Cc1ccccc1OCC(=O)Nc1cccc(C(=O)O)c1,i,5.5*,1.5,i,i,i
CCCCCCCNC(=O)C1(CC2CC(c3ccc(Cl)cc3)=NO2)CCNCC1 (stereo unspecified),i,-17,-10*,i,i,i
